Reference: ChEMBL document CHEMBL5661986, “Discovery of the SMYD3 Inhibitor BAY-6035 Using Thermal Shift Assay (TSA)-Based High-Throughput Screening” (SLAS Discov, 2021)
Active and inactive are the calls of the source. No cut-off for these calls is given here.

Assays:
[1] = target: Histone-lysine N-methyltransferase SETD2 (Homo sapiens) (UniProt Q9BYW2); experiment: Inhibition of SETD2 (unknown origin)
[2] = target: Mitogen-activated protein kinase 7 (Homo sapiens, UniProt Q13164); experiment: Inhibition of GST-tagged ERK5 catalytic domain (unknown origin) in presence of ATP
[3] = target: T1, Histone-lysine N-methyltransferase SMYD3 (Homo sapiens, UniProt Q9H7B4); experiment: Binding affinity to biotinylated SMYD3 (unknown origin) assessed as dissociation constant using S-adenosyl-l-methionine as substrate by surface plasmon resonance analysis
T1 sequence (Q9H7B4 whole entry): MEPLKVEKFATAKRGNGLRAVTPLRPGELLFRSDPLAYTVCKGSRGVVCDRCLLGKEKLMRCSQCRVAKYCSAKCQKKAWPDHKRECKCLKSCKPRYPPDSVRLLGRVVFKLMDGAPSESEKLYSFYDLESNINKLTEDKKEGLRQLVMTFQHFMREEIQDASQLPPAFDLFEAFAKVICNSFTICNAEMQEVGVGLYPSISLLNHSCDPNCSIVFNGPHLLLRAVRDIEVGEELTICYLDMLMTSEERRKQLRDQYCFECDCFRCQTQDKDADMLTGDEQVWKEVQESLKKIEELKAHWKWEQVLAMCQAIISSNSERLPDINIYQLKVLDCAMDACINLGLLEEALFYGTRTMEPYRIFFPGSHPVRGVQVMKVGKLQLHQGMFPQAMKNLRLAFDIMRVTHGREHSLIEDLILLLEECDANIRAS
In short: (§1)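 Biotinylated SMYD3 (aa 1–428) captured (~4700 RU) on streptavidin chip, empty reference flow cell; 25 °C; running buffer 20 mM HEPES pH 7.4, 150 mM NaCl, 3 mM EDTA, 0.05% Tween-20, 2% DMSO, plus 50 µM SAM. Single-cycle kinetics, five concentrations 25–2000 nM, 60 s contact, 300 s dissociation, 30 µL/min; triplicate.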

[4] = target: Serine/threonine-protein kinase TBK1 (Homo sapiens, UniProt Q9UHD2); experiment: Inhibition of TBK1 (unknown origin) in presence of ATP by HTRF assay
HaCaT = experiment: Antiproliferative activity against human HaCaT cells assessed as inhibition of cell viability measured for 3 to 5 days by alamar blue staining based assay; format: functional
[5] = Antiproliferative activity against human NCI-H2110 cells assessed as inhibition of cell viability measured for 3 to 5 days by alamar blue staining based assay; format: functional
HT-29 = experiment: Antiproliferative activity against human HT-29 cells assessed as inhibition of cell viability measured for 3 to 5 days by alamar blue staining based assay; format: functional
[6] = target: Mitogen-activated protein kinase kinase kinase kinase 1 (Homo sapiens, UniProt Q92918); experiment: Inhibition of MAP4K1 (unknown origin) by competition binding assay
Chain of Mitogen-activated protein kinase kinase kinase kinase 1 (Q92918 whole entry): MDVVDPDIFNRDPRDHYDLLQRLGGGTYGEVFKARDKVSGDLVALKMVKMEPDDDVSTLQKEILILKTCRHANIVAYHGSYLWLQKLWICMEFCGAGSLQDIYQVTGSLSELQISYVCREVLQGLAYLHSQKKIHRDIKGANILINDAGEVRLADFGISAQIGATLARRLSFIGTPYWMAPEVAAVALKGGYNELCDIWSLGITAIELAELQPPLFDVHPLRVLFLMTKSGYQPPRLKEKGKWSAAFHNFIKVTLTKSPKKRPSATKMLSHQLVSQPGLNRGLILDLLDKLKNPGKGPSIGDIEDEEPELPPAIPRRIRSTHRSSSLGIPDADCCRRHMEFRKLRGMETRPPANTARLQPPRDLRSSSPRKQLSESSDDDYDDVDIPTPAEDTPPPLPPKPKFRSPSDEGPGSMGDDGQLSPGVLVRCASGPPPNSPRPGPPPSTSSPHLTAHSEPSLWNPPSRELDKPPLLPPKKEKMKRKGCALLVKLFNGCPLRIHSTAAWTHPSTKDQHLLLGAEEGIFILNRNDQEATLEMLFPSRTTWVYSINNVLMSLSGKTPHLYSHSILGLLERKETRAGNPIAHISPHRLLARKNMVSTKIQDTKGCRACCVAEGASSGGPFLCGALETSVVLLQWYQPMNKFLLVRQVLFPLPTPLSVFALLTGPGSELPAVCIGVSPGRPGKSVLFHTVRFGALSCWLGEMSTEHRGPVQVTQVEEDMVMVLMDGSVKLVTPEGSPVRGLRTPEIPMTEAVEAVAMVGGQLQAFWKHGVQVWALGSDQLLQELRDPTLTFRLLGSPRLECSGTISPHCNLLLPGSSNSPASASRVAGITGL

[7] = target: Histone-lysine N-methyltransferase SETDB1 (Homo sapiens) (UniProt Q15047); experiment: Inhibition of SETDB1 (unknown origin)
[8] = target: Histone-lysine N-methyltransferase 2A (Homo sapiens) (UniProt Q03164); experiment: Inhibition of MLL1 (unknown origin)
[9] = target: Histone-arginine methyltransferase CARM1 (Homo sapiens) (UniProt Q86X55); experiment: Inhibition of PRMT4 (unknown origin)
[10] = target: Histone-lysine N-methyltransferase PRDM9 (Homo sapiens) (UniProt Q9NQV7); experiment: Inhibition of PRDM9 (unknown origin)
[11] = target: Casein kinase I isoform alpha (Homo sapiens, UniProt P48729); experiment: Inhibition of CSNK1A1 (unknown origin)
Chain of Casein kinase I isoform alpha (P48729 whole entry, canonical isoform): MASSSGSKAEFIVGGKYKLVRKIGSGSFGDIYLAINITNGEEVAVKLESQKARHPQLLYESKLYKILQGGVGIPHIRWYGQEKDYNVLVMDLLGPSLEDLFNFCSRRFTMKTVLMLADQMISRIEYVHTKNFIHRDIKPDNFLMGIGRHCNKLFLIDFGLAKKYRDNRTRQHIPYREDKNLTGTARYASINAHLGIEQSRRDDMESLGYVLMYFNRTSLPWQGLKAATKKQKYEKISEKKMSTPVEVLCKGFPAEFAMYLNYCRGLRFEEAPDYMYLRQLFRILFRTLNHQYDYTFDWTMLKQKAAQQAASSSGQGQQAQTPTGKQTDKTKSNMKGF

[12] = target: MAP kinase-interacting serine/threonine-protein kinase 2 (Homo sapiens, UniProt Q9HBH9); experiment: Inhibition of MKNK2 (unknown origin) in presence of ATP
[13] = target: T2, Histone-lysine N-methyltransferase SMYD3 (Homo sapiens) (UniProt Q9H7B4); experiment: Binding affinity to biotinylated SMYD3 (unknown origin) assessed as dissociation rate constant (Koff) using S-adenosyl-l-methionine as substrate by surface plasmon resonance analysis; in short: as §1
T2 sequence (whole entry): T1 sequence (Q9H7B4 whole entry)

[14] = target: Diacylglycerol kinase alpha (Mus musculus, UniProt O88673); experiment: Inhibition of mouse DGK alpha by ADP-Glo assay
[15] = target: Histone-lysine N-methyltransferase SETD7 (Homo sapiens) (UniProt Q8WTS6); experiment: Inhibition of SETD7 (unknown origin)
[16] = target: Mitotic checkpoint serine/threonine-protein kinase BUB1 (Homo sapiens, UniProt O43683); experiment: Inhibition of Bub1 (unknown origin) in presence of ATP
[17] = target: NUAK family SNF1-like kinase 1 (Homo sapiens, UniProt O60285); experiment: Inhibition of NUAK1 (unknown origin) in presence of ATP
Chain of NUAK family SNF1-like kinase 1 (O60285 whole entry): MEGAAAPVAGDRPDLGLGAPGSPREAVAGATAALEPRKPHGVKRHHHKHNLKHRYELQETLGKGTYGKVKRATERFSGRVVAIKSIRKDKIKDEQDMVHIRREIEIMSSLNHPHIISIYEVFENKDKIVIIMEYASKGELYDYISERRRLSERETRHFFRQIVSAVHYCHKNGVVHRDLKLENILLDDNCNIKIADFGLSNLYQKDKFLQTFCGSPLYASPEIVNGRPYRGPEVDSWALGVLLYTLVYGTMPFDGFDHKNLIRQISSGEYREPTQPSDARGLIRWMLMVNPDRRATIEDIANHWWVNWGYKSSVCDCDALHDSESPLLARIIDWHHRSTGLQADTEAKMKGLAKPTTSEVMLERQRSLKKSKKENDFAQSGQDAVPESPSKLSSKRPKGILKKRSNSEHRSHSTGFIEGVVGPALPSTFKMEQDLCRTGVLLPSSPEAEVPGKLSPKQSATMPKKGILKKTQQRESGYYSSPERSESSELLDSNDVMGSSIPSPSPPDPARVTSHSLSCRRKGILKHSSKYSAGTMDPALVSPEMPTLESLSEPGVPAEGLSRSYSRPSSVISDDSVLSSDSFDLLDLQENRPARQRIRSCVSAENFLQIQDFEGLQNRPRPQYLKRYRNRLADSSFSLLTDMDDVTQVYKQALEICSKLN

[18] = target: Mitogen-activated protein kinase 14 (Homo sapiens, UniProt Q16539); experiment: Inhibition of p38alpha (unknown origin) by competition binding assay
Chain of Mitogen-activated protein kinase 14 (Q16539 whole entry): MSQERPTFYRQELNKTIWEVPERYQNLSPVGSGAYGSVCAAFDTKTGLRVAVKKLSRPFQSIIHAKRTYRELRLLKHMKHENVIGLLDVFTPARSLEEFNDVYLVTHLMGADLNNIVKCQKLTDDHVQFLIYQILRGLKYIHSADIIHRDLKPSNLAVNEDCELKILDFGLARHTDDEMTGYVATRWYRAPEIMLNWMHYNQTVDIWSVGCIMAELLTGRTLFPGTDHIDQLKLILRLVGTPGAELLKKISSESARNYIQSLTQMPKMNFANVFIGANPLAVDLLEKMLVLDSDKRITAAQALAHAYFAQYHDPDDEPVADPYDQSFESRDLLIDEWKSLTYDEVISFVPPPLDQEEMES

[19] = target: RNA 5'-monophosphate methyltransferase (Homo sapiens) (UniProt Q7Z5W3); experiment: Inhibition of BCDIN3D (unknown origin)
[20] = target: Glycogen synthase kinase-3 beta (Homo sapiens, UniProt P49841); experiment: Inhibition of GSK-3-beta (unknown origin) by HTRF assay
[21] = test system: Histone-lysine N-methyltransferase SMYD3 (Homo sapiens), Q9H7B4 [UNDEFINED MUTATION]; experiment: (§2) Inhibition of SMYD3 catalytic inactive mutant co-expressed with HA-tagged MAP3K2 transfected in human HeLa cells assessed as reduction of MAP3K2-K260me3 level incubated for 20 hrs by Western blotting analysis; format: cell-based
In short: (§3)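 After 4 h, compound or DMSO for 20 h. Lysates immunoblotted for MAP3K2-K260me3 (in-house antibody), HA, SMYD3 and MAP3K2 with infrared secondaries. K260me3 signal normalized to HA; three technical replicates, mean ± SEM, nonlinear fit.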

[22] = target: Histone-lysine N-methyltransferase SMYD3 (Homo sapiens, UniProt Q9H7B4); experiment: as §2; format: cell-based; in short: as §3
[23] = target: Epidermal growth factor receptor (Homo sapiens, UniProt P00533); experiment: Inhibition of EGFR (unknown origin) in presence of ATP
Chain of Epidermal growth factor receptor (P00533 whole entry): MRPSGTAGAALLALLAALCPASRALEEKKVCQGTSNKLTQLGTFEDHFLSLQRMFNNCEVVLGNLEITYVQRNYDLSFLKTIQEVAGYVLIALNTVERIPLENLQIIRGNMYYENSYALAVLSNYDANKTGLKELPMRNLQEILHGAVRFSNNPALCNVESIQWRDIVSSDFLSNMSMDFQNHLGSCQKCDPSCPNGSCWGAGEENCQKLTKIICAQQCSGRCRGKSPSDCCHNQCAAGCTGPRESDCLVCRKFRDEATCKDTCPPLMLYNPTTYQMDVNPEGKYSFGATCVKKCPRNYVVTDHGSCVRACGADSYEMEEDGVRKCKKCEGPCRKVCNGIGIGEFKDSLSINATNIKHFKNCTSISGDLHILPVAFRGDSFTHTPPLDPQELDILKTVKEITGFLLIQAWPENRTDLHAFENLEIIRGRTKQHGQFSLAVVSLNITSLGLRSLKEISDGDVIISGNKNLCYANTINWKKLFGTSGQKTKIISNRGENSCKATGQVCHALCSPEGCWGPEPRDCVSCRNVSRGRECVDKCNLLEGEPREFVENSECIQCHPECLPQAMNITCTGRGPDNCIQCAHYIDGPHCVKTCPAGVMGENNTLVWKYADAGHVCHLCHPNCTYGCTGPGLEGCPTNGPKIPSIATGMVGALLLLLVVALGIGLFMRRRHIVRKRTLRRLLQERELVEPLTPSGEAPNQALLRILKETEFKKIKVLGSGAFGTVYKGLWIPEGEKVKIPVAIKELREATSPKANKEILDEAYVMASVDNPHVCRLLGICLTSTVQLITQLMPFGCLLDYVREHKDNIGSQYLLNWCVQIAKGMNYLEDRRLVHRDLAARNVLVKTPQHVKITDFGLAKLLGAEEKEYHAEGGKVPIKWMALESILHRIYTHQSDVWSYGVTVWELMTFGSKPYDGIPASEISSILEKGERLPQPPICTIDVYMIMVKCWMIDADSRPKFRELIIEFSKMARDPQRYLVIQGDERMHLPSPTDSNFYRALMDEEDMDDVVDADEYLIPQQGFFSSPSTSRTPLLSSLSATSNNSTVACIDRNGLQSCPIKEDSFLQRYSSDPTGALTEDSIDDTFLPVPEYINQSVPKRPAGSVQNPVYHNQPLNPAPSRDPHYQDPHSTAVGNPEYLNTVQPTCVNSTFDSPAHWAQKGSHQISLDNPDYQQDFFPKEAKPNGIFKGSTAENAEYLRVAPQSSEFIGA

[24] = target: T2, Histone-lysine N-methyltransferase SMYD3 (Homo sapiens); experiment: Binding affinity to recombinant human SMYD3 expressed in Escherichia coli assessed as change in enthalpy at 0.3 mM by isothermal titration calorimetry
In short: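 Syringe held compound at 0.3 mM in 20 mM HEPES pH 7.4, 150 mM NaCl, 0.005% Tween 20, 2.5% DMSO; eight 4 µL injections at 180 s intervals into SMYD3.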

[25] = target: DNMT3A2/3L complex (Homo sapiens) (UniProt Q9Y6K1+Q9UJW3); experiment: Inhibition of DNMT3A/DNMT3L (unknown origin); format: protein-complex assay
[26] = target: Cyclin-dependent kinase 12 (Homo sapiens, UniProt Q9NYV4); experiment: Inhibition of CDK12 (unknown origin) by using c-myc peptide as substrate in presence of ATP
Chain of Cyclin-dependent kinase 12 (Q9NYV4 whole entry): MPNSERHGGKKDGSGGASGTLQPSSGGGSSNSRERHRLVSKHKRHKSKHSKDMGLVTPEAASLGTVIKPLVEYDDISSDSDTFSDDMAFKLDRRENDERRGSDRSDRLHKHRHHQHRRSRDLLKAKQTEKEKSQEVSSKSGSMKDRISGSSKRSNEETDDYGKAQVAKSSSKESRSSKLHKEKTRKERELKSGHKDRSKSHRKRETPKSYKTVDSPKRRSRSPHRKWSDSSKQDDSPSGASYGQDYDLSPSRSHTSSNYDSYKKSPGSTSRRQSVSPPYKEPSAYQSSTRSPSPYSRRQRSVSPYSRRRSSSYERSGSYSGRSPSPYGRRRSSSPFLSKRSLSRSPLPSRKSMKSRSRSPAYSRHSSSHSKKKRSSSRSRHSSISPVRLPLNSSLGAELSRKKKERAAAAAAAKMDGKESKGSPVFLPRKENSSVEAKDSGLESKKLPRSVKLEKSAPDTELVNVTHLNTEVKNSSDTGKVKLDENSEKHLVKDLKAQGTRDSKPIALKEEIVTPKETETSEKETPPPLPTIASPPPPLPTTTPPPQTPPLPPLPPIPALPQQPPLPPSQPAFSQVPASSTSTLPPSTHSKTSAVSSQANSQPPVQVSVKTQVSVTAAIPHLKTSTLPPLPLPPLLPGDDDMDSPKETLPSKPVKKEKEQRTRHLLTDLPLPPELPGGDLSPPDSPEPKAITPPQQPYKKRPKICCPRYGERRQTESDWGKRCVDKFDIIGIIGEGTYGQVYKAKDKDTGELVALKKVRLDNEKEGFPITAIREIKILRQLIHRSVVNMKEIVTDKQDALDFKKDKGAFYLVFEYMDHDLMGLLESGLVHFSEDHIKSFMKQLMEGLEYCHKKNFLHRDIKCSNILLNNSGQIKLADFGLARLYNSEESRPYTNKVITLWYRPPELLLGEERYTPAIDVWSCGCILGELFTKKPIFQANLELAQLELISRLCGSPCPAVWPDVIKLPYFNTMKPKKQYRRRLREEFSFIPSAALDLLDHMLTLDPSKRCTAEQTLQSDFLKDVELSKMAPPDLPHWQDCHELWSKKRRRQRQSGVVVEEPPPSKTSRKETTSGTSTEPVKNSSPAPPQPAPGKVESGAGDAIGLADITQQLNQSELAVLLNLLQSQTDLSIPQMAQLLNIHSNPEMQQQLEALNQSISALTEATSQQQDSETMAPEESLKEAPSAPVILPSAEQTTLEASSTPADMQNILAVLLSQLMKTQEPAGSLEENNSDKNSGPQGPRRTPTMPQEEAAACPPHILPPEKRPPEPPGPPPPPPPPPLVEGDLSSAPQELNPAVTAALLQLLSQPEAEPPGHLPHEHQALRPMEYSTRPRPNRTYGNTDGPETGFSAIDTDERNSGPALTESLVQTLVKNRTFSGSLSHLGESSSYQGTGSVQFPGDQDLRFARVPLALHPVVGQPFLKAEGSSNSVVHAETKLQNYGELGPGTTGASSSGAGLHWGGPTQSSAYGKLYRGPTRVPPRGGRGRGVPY

Hs-578T = experiment: Antiproliferative activity against human Hs-578T cells assessed as inhibition of cell viability measured for 3 to 5 days by alamar blue staining based assay; format: functional
Homo sapiens = species on record: Homo sapiens; experiment: Selectivity ratio of IC50 for recombinant human SMYD3 to the IC50 for inhibition of SMYD3- dependent MAP3K2 methylation
[27] = target: T2, Histone-lysine N-methyltransferase SMYD3 (Homo sapiens); experiment: Binding affinity to biotinylated SMYD3 (unknown origin) assessed as association rate constant (Kon) using S-adenosyl-l-methionine as substrate by surface plasmon resonance analysis; in short: as §1

inhibition [1]: inactive
IC50 [2]: > 20 µM
Kd [3]: 97 nM
IC50 [4]: > 20 µM
IC50 (HT-29): > 10 µM
IC50 [6]: > 20 µM
inhibition [7]: inactive
inhibition [8]: inactive
inhibition [9]: inactive
inhibition [10]: inactive
IC50 [11]: > 20 µM
IC50 [12]: > 20 µM
Kdiss [13]: 3 10^-2/s
IC50 [14]: > 20 µM
inhibition [15]: inactive
IC50 [16]: > 20 µM
IC50 [17]: > 20 µM
IC50 [18]: > 20 µM
inhibition [19]: inactive
IC50 [20]: > 20 µM
inhibition [21]: Dose-Dependent Effect
IC50 [22]: 183 nM
IC50 [23]: > 20 µM
deltaH [24]: -4.2 kcal/mol
inhibition [25]: inactive
IC50 [26]: > 20 µM
Ratio IC50 (Homo sapiens): 2
Ka [27]: 3.1 10^5/M/s
Compound: C[C@H]1CC(=O)Nc2cc(C(=O)NCCC3CC3)ccc2N1C(=O)N1CC2CC2C1 (stereo partly specified)
IC50 (HaCaT): > 10 µM
IC50 [5]: > 10 µM
IC50 (Hs-578T): > 10 µM
